ChEMBL document CHEMBL1129666, “Cross-linking and sequence specific alkylation of DNA BY aziridinylquinones. 1. Quinone methides” (J Med Chem, 1996)

Assays:
Nucleic Acid [1] = assay: Efficiency at pBR322 DNA interstand cross-linking at 10 uM; type: functional; conditions: Escherichia coli
Procedure, shortened: (§1)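 5'-end-labelled HindIII-linearised pBR322 (~5000 cpm/sample) incubated with compound 2 h at 37 °C, pH 4, in TEA buffer with 2 mM ascorbic acid reduction. Stopped, ethanol-precipitated, denatured 90 °C 2 min in strand separation buffer, run on 0.8% agarose (Tris-acetate, 40 V, 16 h). Autoradiograph densitometry gives percent double-stranded (cross-linked) DNA per lane. Single representative experiment.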

K562 = assay: In vitro cytotoxicity against Human Chronic Leukemia K562 cells; type: functional, cell-based
Procedure, shortened: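 600 cells/well exposed to compound for 2 h, growth measured by MTT with absorbance at 540 and 640 nm. Growth inhibition plotted against concentration, triplicate per concentration.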

Nucleic Acid [2] = assay: Efficiency at pBR322 DNA interstand cross-linking at 100 uM; type: functional; conditions: Escherichia coli; procedure, shortened: as §1

Compound: O=C1C=C(N2CC2)C(=O)C=C1N1CC1
- Cross linking (Nucleic Acid [1]): 100%
- IC50 (K562): 9 nM
- Cross linking (Nucleic Acid [2]): 100%

Compound: CCC1=CC(=O)C(N2CC2)=CC1=O
- Cross linking (Nucleic Acid [1]): 6.9%
- IC50 (K562): 600 nM
- Cross linking (Nucleic Acid [2]): 57.1%

Compound: CC1=CC(=O)C(C)=C(C)C1=O
- Cross linking (Nucleic Acid [1]): 0%
- IC50 (K562): 3600 nM
- Cross linking (Nucleic Acid [2]): 0%

Compound: CC1=CC(=O)C(N)=CC1=O
- Cross linking (Nucleic Acid [1]): 0%
- IC50 (K562): > 15000 nM
- Cross linking (Nucleic Acid [2]): 0%

Compound: CC1=C(C)C(=O)C=CC1=O
- Cross linking (Nucleic Acid [1]): 0%
- IC50 (K562): 1400 nM
- Cross linking (Nucleic Acid [2]): 0%

Compound: CC1=C(C)C(=O)C(C)=C(C)C1=O [DUROQUINONE]
- Cross linking (Nucleic Acid [1]): 0%
- IC50 (K562): > 50000 nM
- Cross linking (Nucleic Acid [2]): 0%

Compound: CC1=CC(=O)C=CC1=O [Cresoquinone]
- Cross linking (Nucleic Acid [1]): 0%
- IC50 (K562): 2750 nM
- Cross linking (Nucleic Acid [2]): 0%

Compound: CC1=CC(=O)C(N2CCC2)=CC1=O
- Cross linking (Nucleic Acid [1]): 0%
- IC50 (K562): > 25000 nM
- Cross linking (Nucleic Acid [2]): 0%

Compound: O=C1C=C(N2CCC2)C(=O)C=C1N1CCC1
- Cross linking (Nucleic Acid [1]): 0%
- IC50 (K562): > 40000 nM
- Cross linking (Nucleic Acid [2]): 0%

Compound: CC1=C(C)C(=O)C(N2CC2)=CC1=O
- Cross linking (Nucleic Acid [1]): 1.2%
- IC50 (K562): 1300 nM
- Cross linking (Nucleic Acid [2]): 4.7%

Compound: CC1=CC(=O)C(N2CC2)=C(C)C1=O
- Cross linking (Nucleic Acid [1]): 3%
- IC50 (K562): 1200 nM
- Cross linking (Nucleic Acid [2]): 9%

Compound: CC1=CC(=O)C=C(C)C1=O
- Cross linking (Nucleic Acid [1]): 0%
- IC50 (K562): 1250 nM
- Cross linking (Nucleic Acid [2]): 0%

Compound: CC1=CC(=O)C(N2CC2)=CC1=O
- Cross linking (Nucleic Acid [1]): 12.2%
- IC50 (K562): 100 nM
- Cross linking (Nucleic Acid [2]): 81%

Compound: CCCC1=CC(=O)C(N2CC2)=CC1=O
- Cross linking (Nucleic Acid [1]): 2.2%
- IC50 (K562): 600 nM
- Cross linking (Nucleic Acid [2]): 13.2%

Compound: NC1=CC(=O)C(N)=CC1=O
- Cross linking (Nucleic Acid [1]): 0%
- IC50 (K562): > 25000 nM
- Cross linking (Nucleic Acid [2]): 0%
